PTPN22 act: LYP phosphatase activators, primary screen, biochemical, DiFMUP fluorescence, 2 µM; Tyrosine-protein phosphatase non-receptor type 22 (Homo sapiens), Q9Y2R2; recombinant LYP; 0 = plate median, 100 = signal doubled; activation, % at 2 µM; 96,000 tested, 0.11% active; AID 697, 2007;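 active means activation at 2 µM above a set limit, the mean plus 5 SD, cut at about 37% in these data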
PLAP act: PLAP enzyme activators, biochemical, luminescence, HTS | AID 696, 2007 | 96,000 tested, 1.2% active | Alkaline phosphatase, placental type (Homo sapiens), P05187 | purified PLAP enzyme, luminescent substrate read-out; active compounds read high | activation fold at 20 µM; in the data active means activation fold above about 2
Target sequence (P05187 whole entry, looked up): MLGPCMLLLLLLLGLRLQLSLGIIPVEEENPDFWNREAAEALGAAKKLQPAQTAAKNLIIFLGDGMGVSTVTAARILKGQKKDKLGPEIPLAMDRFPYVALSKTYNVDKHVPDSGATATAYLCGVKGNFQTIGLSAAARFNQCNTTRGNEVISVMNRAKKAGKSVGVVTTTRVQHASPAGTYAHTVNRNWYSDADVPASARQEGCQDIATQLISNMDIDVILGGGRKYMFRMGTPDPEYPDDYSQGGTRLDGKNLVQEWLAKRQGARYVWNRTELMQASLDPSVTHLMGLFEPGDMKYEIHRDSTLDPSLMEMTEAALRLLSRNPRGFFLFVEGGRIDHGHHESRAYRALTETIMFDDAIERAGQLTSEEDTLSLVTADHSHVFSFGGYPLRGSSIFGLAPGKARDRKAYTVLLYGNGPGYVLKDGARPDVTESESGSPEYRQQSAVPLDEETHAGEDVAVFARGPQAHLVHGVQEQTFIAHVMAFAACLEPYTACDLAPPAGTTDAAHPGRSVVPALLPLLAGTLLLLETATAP
PLK1 kinase inh: human PLK1 kinase inhibitors, primary screen, biochemical, TR-FRET | recombinant PLK1 kinase, TR-FRET peptide phosphorylation | 97,000 tested, 0.53% active | inhibition, % at 10 µM | AID 619, 2007;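 active means inhibition of 50% or more in the single-concentration screen; inactive means inhibition below 50%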;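 further: 0% = DMSO max control and 100% = H-89 dihydrochloride min control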
PTPN22 inh 2: PTPN22 phosphatase inhibitors, primary screen, biochemical, DiFMUP fluorescence, 2 µM; Tyrosine-protein phosphatase non-receptor type 22 (Homo sapiens), Q9Y2R2; recombinant LYP catalytic domain; inhibition, % at 2 µM; 96,000 tested, 0.21% active;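 active means inhibition at 2 µM at or above a set limit, the screen mean plus 3 SD, cut at about 24% in these data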;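 further: 0% = DMSO with enzyme and 100% = enzyme fully blocked by orthovanadate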
Plk1 PBD FP: Plk1 polo box domain binding inhibitors, primary screen, biochemical, fluorescence polarization; Plk1 PBD phosphopeptide binding; inhibition, %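 (tested at about 20 µM)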; 97,000 tested, 0.13% active; AID 693, 2007; in the data active means inhibition above about 34%, passing the limit was not always enough
HIV Rev-RRE inh: HIV-1 Rev-RRE binding inhibitors, primary screen, biochemical, FRET, protein-RNA interaction; P05866; Rev peptide-RRE RNA binding; inhibition, % at 8 µM; 97,000 tested, 0.79% active;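 active means inhibition above the screen-wide mean plus 3 SD, cut at about 35% in these data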;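 further: 0% = median DMSO wells and 100% = median Neomycin B control wells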
Target sequence (P05866 whole entry, looked up): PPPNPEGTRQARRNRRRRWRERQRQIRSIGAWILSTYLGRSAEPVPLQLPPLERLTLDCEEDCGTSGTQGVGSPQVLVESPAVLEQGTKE
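Assay system: labelled RRE RNA duplex and labelled Rev peptide / Medium: HEPES pH 7.5 salt buffer with EDTA / Reagent: labelled Rev peptide / Schedule: 5 + 15 min at 25 °C / Signal: FRET, excitation 480 nm, emission 540 nm donor and 671 nm acceptor / Benchmarks: DMSO and neomycin B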
The depositor's hits bear a star; x = no result given; [ ] = another dose, or the depositor's remark. Rows were chosen to be rich in hits. Some 2.7% of all compounds tested hit in one or more screens of this group.

SMILES | PTPN22 act | PLAP act | PLK1 kinase inh | PTPN22 inh 2 | Plk1 PBD FP | HIV Rev-RRE inh
Cc1cc(/C=C2/SC(=S)N(c3cccc(Cl)c3)C2=O)c(C)n1-c1cccnc1 | -4.3 | x | -27.2 | 10.1 | -115.1 | 38.6*
O=C(O)CCN1C(=O)/C(=C/c2ccc(-c3nc4ccccc4s3)o2)SC1=S | -21.6 | 1 | -17.0 | 24.3* | -43.3 | 33.9
Cc1cc(O)cc(O)c1-c1onc(C(F)(F)F)c1-c1cscn1 | -3.6 | 1 | 58.0* | 0.6 | 15.4 | 5.3
CC(=O)Nc1cccc(-c2csc(Nc3cc(C)ccn3)n2)c1 | 5.2 | 1.4 | -10.8 | -1.8 | -3.6 | 11.1
C=CCSc1nnc(-c2c[nH]c3ccccc23)n1CC | x | 0.8 | 61.4* | x | 5.1 | 0.3
Cc1ccc(C(=O)N2CCN(Cc3ccc4c(c3)OCO4)CC2)o1 | -11.2 | 1 | -4.2 | 11.1 | -6.9 | 0.4
CCOC(=O)CC(=O)CSc1nc(-c2ccc3c(c2)OCO3)cc(C(F)(F)F)c1C#N | -3.1 | 1 | -15.2 | 7.7 | -33.2 | 61.1*
CCOC(=O)SC1=N/C(=C\c2ccc(N(C)C)cc2)C(=O)S1 | -6.0 | 0.5 | -24.0 | 8.3 | -90.7 | 101.4*[fluorescence artefact?]
COc1ccc(-c2nnc(NC(=O)c3ccc(S(=O)(=O)N4CCCc5ccccc54)cc3)o2)cc1 | -10.2 | 0.9 | -8.0 | 10.5 | 32.1 | 5.6
CCOC(=O)c1ccc(N2CC(O)=C(c3nc4ccccc4c(=O)[nH]3)C2=N)cc1 | -8.2 | 0.9 | -8.2 | 1.1 | -13.9 | 68.3*
COc1ccc(OC)c(-n2c(-c3cc(-c4ccc(F)cc4)n[nH]3)n[nH]c2=S)c1 | -7.4 | 2* | 15.6 | 10.8 | -1.4 | 4.8
CCC1=Nc2cc(C(=O)NCCCOC)ccc2Sc2ccccc21 | -1.2 | 2* | -10.4 | 0.6 | -1.9 | 0.0
COC(=O)COc1cccc(NC(=O)c2cccs2)c1 | 1.2 | 0.9 | -12.3 | -1.6 | -24.2 | 2.9
O=C(O)CC(C(=O)O)N1C(=O)/C(=C/c2ccc(-c3nc4ccccc4s3)o2)SC1=S (stereo not given) | -2.8 | 0.7 | 19.5 | 7.1 | -24.0 | 51.8*
COc1cccc(-c2nn(-c3ccccc3)cc2C(=O)O)c1 | -1.5 | 1 | 0.9 | -1.6 | 2.7 | 11.1
CCC(c1nnc(SCC(=O)Nc2ccc(C(=O)Nc3ccccc3OC)cc2)o1)N(C)C (stereo not given) | -16.4 | 2.3* | -10.8 | 13.5 | 3.3 | 7.5
O=C(Nc1cccc(Cl)c1)N1CCN(c2ncccn2)CC1 | 5.7 | 0.8 | -7.3 | -2.8 | -7.6 | 4.6
C=CCNC(=O)C1CC(=O)N(c2ccc(C)cc2)C1 (stereo not given) | x | 1 | 59.2* | x | -18.5 | 5.9
CN(C)c1ccc(CN(C(=O)C2COc3ccccc3O2)C2CCS(=O)(=O)C2)cc1 (stereo not given) | -3.5 | 1.1 | 4.0 | 2.3 | -16.4 | 2.4
Cn1c(=O)n(C)c2cc(/C=C3/NC(=O)N(Cc4ccccc4)C3=O)ccc21 | 9.2 | 1 | -9.4 | -13.8 | -43.6 | 1.5
COC(=O)c1c(C(=O)OC)c2ccncn2c1Cl | -5.2 | 2.4* | -21.1 | 6.7 | 2.9 | 10.9
COc1ccc(/C=N/NC(=O)Nc2nonc2N)cc1 | -4.1 | x | -2.8 | 4.7 | -1.9 | 8.0
Cc1nc2ncnn2c(N2CCCC(C(=O)Nc3ccc4c(c3)CCC4)C2)c1C (stereo not given) | x | 2.1* | x | x | x | x
O=C(c1ccc(Cl)cc1)c1cnc(-c2ccc(Cl)cc2)s1 | -40.1 | 0.8 | -9.3 | 41.2* | 28.6 | 1.9
OCCN1CCN(Cc2cc(Cl)c3cccnc3c2O)CC1 | 3.2 | 2.2* | 11.3 | -2.1 | -4.8 | 5.3
SMILES | PTPN22 act | PLAP act | PLK1 kinase inh | PTPN22 inh 2 | Plk1 PBD FP | HIV Rev-RRE inh
Cn1c(NC(=O)c2ccc(Cl)cc2)c(-c2ccccn2)c(=O)c2ccccc21 | -0.7 | 1.1 | -8.3 | 5.4 | -17.3 | -0.7
Cc1ccc2nc(C(O)C(O)c3nc4ccc(C)cc4[nH]3)[nH]c2c1 (stereo not given) | -7.0 | 2.1* | -16.4 | 9.2 | 8.9 | 4.0
CCCc1ccc(Oc2cn[nH]c2-c2ccc(O)cc2O)cc1 | 2.1 | 1.8 | -7.2 | -3.5 | 3.1 | 10.9
CCn1c(=O)c(C(=O)NCCc2ccccc2)c(O)c2ccccc21 | 11.0 | 0.8 | -12.2 | -8.4 | -2.4 | 7.4
COc1ccc(NC(=S)NNC(=O)Cn2nc([N+](=O)[O-])cc2C)cc1 | 7.8 | 2.2* | -5.4 | -2.2 | -2.5 | 4.4
CCOP(=O)(c1c(F)c(F)c(F)c(F)c1F)C(O)c1ccccc1 (stereo not given) | -3.8 | 1 | -4.1 | 2.8 | -17.3 | 5.9
O=C(O)c1ccccc1SCc1ccc2c(c1)OCO2 | 1.6 | 1 | -9.3 | -3.0 | -7.7 | 3.5
Cc1cc([N+](=O)[O-])nn1CC(=O)NNC(=S)Nc1ccc([N+](=O)[O-])cc1 | -33.1 | 1.1 | -8.2 | 35.3* | 20.6 | -2.2
CCCCNC(=O)CS(=O)Cc1nc(-c2cccc(C)c2)oc1C (stereo not given) | -3.0 | 1.1 | -5.2 | 2.1 | -15.9 | -2.1
Cc1cc(N2CCOCC2)ccc1/C=C1\NC(=O)N(CC(=O)Nc2ccccc2C)C1=O | 5.7 | 0.8 | -15.2 | -6.1 | 4.8 | 7.8
CCCCNC(=O)Nc1nnc(-c2ccccc2)o1 | 5.7 | 2.1* | -9.9 | -7.5 | -1.2 | 2.6
CN1CCN(CCCNC(=O)c2cn(C)c3ccc(S(=O)(=O)N(C)C)cc3c2=O)CC1 | -3.7 | 1.4 | -13.0 | 1.5 | -6.6 | 0.3
O=C(Nc1nnc(C2CC2)o1)c1ccc(S(=O)(=O)N2CCCc3ccccc32)cc1 | -6.3 | 2.5* | -19.3 | 4.8 | 4.7 | x
CCn1c(=O)c(=O)n(CC)c2cc(S(=O)(=O)Nc3cccc(OC)c3)ccc21 | 5.7 | 1 | -3.7 | -8.3 | 0.0 | 4.7
CCOC(=O)Cc1csc(NC(=O)c2csc(C)c2)n1 | -2.9 | 1 | -11.3 | 0.0 | 1.6 | 0.1
CCOC(=O)Cc1cc(=O)[nH]c(Nc2nc3ccccc3o2)n1 | -6.7 | 1.7 | -7.0 | 4.8 | 28.1 | 12.0
COc1ccccc1C1C(C#N)=C(N)Oc2cc(C)n(CCCn3ccnc3)c(=O)c21 (stereo not given) | 12.9 | 2* | 1.9 | -15.8 | -17.8 | -0.3
CCOC(=O)CCSc1nc(C)cc(C(F)(F)F)c1C#N | 10.3 | 0.7 | -4.4 | -9.8 | -27.0 | 80.2*
CCOc1ccc(S(=O)(=O)Nc2ccc3c(c2)OCO3)c2cccnc12 | -5.6 | 1.2 | -2.3 | 5.0 | 25.9 | 6.1
CCCCCC(O)(CCCCC)C(=O)NNc1ccccc1 | 2.0 | 0.9 | -8.5 | -2.1 | -18.6 | 6.3
CCOc1ccc(NC(=O)CNC(=O)c2cn(-c3ccccc3OC)c(=O)c3ccccc23)cc1 | 11.0 | 2* | 0.8 | -13.8 | 22.8 | 11.0
COc1ccc(N2C(C(C)=O)=NN(c3ccccc3)C2c2cccs2)cc1 (stereo not given) | -1.9 | 0.9 | 0.2 | 1.0 | -23.5 | 8.3
